Compound activity deposited in PubChem by Sanford-Burnham Center for Chemical Genomics.
SENP7 block: blocks the human protease SENP7 | AID 434973 | 330,000 tested, 1.5% active | inhibition, % at 5 µM | recombinant SENP7, Z-RLRGG-aminoluciferin luminescence, 40 min | Q9BQF6;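 active means inhibition above about 50% at the single test dose, limit read from the data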;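 further: plate controls were DMSO with enzyme for no effect and no enzyme buffer wells for full effect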
SENP1 inh: SENP1 (human) catalytic domain inhibition; 360,000 tested, 0.21% active; recombinant SENP1 catalytic domain, CyPet-SUMO1-YPet FRET cleavage; AID 624204; inhibition, % at 10 µM; Q9P0U3;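 active means inhibition at least 30% at 10 µM, raw YFP signal under a set limit, fluorescence ratio 0.5 to 1.5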;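 further: 0% = enzyme with DMSO and 100% = no enzyme wells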
Target sequence (Q9P0U3 419-644 limits assumed): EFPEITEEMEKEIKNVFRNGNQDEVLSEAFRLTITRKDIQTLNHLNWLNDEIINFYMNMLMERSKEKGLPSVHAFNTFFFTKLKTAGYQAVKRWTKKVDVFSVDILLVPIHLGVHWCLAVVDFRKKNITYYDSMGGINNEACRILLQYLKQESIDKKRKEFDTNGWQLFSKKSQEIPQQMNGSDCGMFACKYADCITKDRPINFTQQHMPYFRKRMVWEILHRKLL
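material = recombinant human SENP1 catalytic domain, His6-tagged | quantity = 20 pM enzyme | reagent = 25 nM SUMO1 FRET substrate | compound dosing = 10 µM single point, 0.5% DMSO | timing = 50 min enzyme reaction, room temperature, light-protected | detection = FRET, CFP and YFP emission | control set = no-enzyme low, enzyme-DMSO high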
SENP8 block-1: SENP8 (human) protease inhibition; Q96LD8; recombinant SENP8, Nedd8 substrate fluorescence; inhibition, % at 20 µM; 360,000 tested, 0.64% active; AID 602440; in the data active means inhibition mostly above about 40%, no sharp cut-off; inactive means mostly below about 27%
SENP8 block-2: SENP8 protease inhibition | purified SENP8, Z-RLRGG-aminoluciferin cleavage, luminescence | 330,000 tested, 1.2% active | inhibition, % at 10 µM | Q96LD8; in the data active means inhibition above about 50%
SENP6 block: inhibitors of human SENP6 protease | Recombinant SENP6 catalytic domain, aminoluciferin luminescence | inhibition, % at 10 µM | 330,000 tested, 1.8% active | Q9GZR1;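 active means inhibition above about 50% at the single tested dose, limit read from the data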;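 further: plate controls were DMSO wells with enzyme for no effect and DMSO wells lacking enzyme for full effect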
Target sequence (Q9GZR1 628-1112 limits assumed): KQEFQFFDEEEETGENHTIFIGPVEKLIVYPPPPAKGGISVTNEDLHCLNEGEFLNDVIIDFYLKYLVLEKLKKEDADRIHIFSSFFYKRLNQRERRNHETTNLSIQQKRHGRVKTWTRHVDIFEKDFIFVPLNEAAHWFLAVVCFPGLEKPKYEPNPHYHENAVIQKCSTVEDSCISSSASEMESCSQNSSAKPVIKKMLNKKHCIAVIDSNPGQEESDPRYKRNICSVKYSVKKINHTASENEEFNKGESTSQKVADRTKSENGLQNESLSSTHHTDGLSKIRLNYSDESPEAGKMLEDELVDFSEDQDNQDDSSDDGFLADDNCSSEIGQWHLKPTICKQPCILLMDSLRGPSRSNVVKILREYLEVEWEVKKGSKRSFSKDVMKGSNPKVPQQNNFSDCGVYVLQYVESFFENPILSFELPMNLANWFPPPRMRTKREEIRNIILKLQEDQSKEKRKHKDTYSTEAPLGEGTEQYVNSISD
SENP8 confirm: confirmation of human SENP8 protease inhibitors; 6,200 tested, 40% active; inhibition, % at 12.5 µM; AID 488912; shares compounds with SENP7 block; Recombinant SENP8, Z-RLRGG-aminoluciferin luminescence, 60 min;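 active means mean inhibition across replicates above about 50%, limit read from the data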
SENP6 conf: confirmation of human SENP6 protease inhibitors; shares compounds with SENP7 block; recombinant SENP6, Z-RLRGG-aminoluciferin luminescence; inhibition, % at 12.5 µM; 6,200 tested, 58% active; AID 488915
SENP7 confirm: human SENP7 inhibition, confirmed | inhibition, % at 12.5 µM | recombinant SENP7, Z-RLRGG-aminoluciferin luminescence, 40 min | 6,200 tested, 69% active | shares compounds with SENP7 block
Casp3 SENP sel: inhibits human caspase-3 in SENP selectivity test | shares compounds with SENP7 block | purified caspase-3, Z-DEVD-aminoluciferin luminescence, 60 min | inhibition, % at 12.5 µM | 6,200 tested, 60% active;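 active means mean inhibition above about 50%, limit read from the data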;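 further: plate controls were enzyme with DMSO for no effect and wells without caspase-3 for full effect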
Luc interf: interferes with luciferase luminescence in SENP counter-screen; inhibition, % at 12.5 µM; 6,200 tested, 39% active; shares compounds with SENP7 block; Pre-incubated SENP8/Z-RLRGG-aminoluciferin, luciferase luminescence interference;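 active means mean inhibition above about 50% when retested at one dose, limit read from the data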;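 further: plate controls were DMSO wells with completed reaction for no effect and substrate without enzyme for full effect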
* marks the source's active call; other numbers are inactive results; . = no result shown; ! = not active in a repeat. In the library only some 2.5% were active in any assay of this set; here they are far more common.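 How the source made its calls, unless noted: active means mean inhibition above about 50% in the one-dose retest (limit read from the data); inactive means the rest.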

SMILES	SENP7 block	SENP1 inh	SENP8 block-1	SENP8 block-2	SENP6 block	SENP8 confirm	SENP6 conf	SENP7 confirm	Casp3 SENP sel	Luc interf
O=C(Cc1ccc(Cl)cc1)NCc1ccccc1Cl	-1.8	0.4	6.5	4.0	-0.8	.	.	.	.	.
c1ccc(OCc2nc3ccccc3s2)cc1	95.3*	-1.9	17.0	87.6*	92.8*	84.8*	95.6*	100.6*	91.2*	84.2*
Cc1ccc(C(=O)Nc2ccc3c(c2)OCCO3)c(C)c1	89.1*	0.7	-0.8	81.5*	90.9*	88.3*	88.0*	97.4*	92.8*	87.4*
O=C(CNC(=O)c1ccc(Br)o1)Nc1cccc(S(=O)(=O)N2CCOCC2)c1	-5.0	-9.0	-11.2	-2.2	-7.5	.	.	.	.	.
COc1cc(SC)ccc1C(=O)Nc1ccc2c(c1)CCC2	72.7*	5.8	6.5	66.5*	69.2*	12.9	74.6*	90.5*	54.2*	7.3
CC(C)COc1ccc(-c2nnc(-c3ccco3)o2)cc1	94.2*	0.1	-244.2	59.0*	94.2*	5.7	73.5*	62.5*	63.9*	48.1
O=C(N/N=C/c1ccc2c(c1)OCO2)C(=O)Nc1ccccc1Cl	-6.4	1.0	-96.3	23.0	0.2	.	.	.	.	.
CCCc1cc(C(=O)Nc2cc(C)ccc2O)no1	48.5	1.0	12.5	66.7*	60.8*	10.9	56.2*	87.4*	72.4*	9.1
Nc1nncn1C(=O)CCc1ccccc1	1.7	0.3	23.6	1.7	3.8	.	.	.	.	.
CC(=O)Nc1cccc(NC(=O)Nc2ccc(F)cc2F)c1	-5.9	0.5	10.4	-16.2	-19.1	.	.	.	.	.
Cc1ccc(-c2nc3ccccn3c2NCc2ccc3c(c2)OCO3)cc1	-4.1	-33.7	-298.3	0.6	50.7*	29.3	19.6	42.9	26.5	40.2
COc1ccc(N/C=C/C(=O)c2ccccc2)cc1	96.4*	-39.0	-25.3	94.6*	94.4*	-21.0	93.0*	103.1*	97.1*	31.7
COc1ccccc1NC(=O)Nc1ccc(-n2ccc(C(F)(F)F)n2)cc1	82.3*	0.3	14.3	73.2*	80.1*	76.1*	82.5*	92.8*	44.3	69.1*
Cc1ccc(/C=N/c2sc3c(c2C#N)CCC3)o1	90.7*	-13.7	15.8	89.7*	92.6*	4.9	83.6*	93.9*	36.4	52.4*
CC1CCN(C(=O)Cn2nnc(-c3ccc(C(C)C)cc3)n2)CC1	2.0	0.2	18.8	5.0	11.7	.	.	.	.	.
Cc1cccc(NC(=O)NC(=O)c2ccccc2)n1	53.7*	3.8	10.5	22.0	-7.9	9.5	12.1	24.2	14.7	1.9
COc1ccc(C(C(N)=O)c2ncc(C(F)(F)F)cc2Cl)cc1OC (centres undefined)	-6.7	-0.1	-0.1	-8.3	-2.1	.	.	.	.	.
O=C(CSc1nnc(-c2cccnc2)o1)c1cc2ccccc2oc1=O	-5.1	13.8	-110.5	-8.7	-4.4	.	.	.	.	.
CCOc1ccc(S(=O)(=O)NNS(=O)(=O)c2ccc(C)cc2C)cc1	-9.2	1.9	0.2	-7.2	-32.2	.	.	.	.	.
COc1cc(/C=C2\SC(=O)NC2=O)ccc1Oc1ccc([N+](=O)[O-])cc1[N+](=O)[O-]	4.6	4.3	17.2	-3.4	4.6	.	.	.	.	.
Cc1cc(C(=O)Nc2ccc3c(c2)OCCO3)co1	2.1	0.5	12.7	15.4	34.0	.	.	.	.	.
O=C(O)c1ccc(COc2ccccc2Cl)cc1	31.0	-0.2	2.4	57.0*	71.6*	8.1	66.2*	91.4*	85.1*	70.5*
Cc1csc2c(N3CCN(C(=O)NC(C)(C)C)CC3)ncnc12	7.2	2.6	18.8	0.7	-42.8	.	.	.	.	.
COc1ccccc1OCC(=O)Nc1ccccn1	85.7*	1.5	1.6	77.8*	82.3*	77.7*	74.1*	93.7*	93.4*	81.1*
O=C(Nc1ccccc1Cl)c1cccc(COc2cc(Cl)ccc2Cl)c1	-2.9	2.6	22.8	5.2	8.7	.	.	.	.	.
SMILES	SENP7 block	SENP1 inh	SENP8 block-1	SENP8 block-2	SENP6 block	SENP8 confirm	SENP6 conf	SENP7 confirm	Casp3 SENP sel	Luc interf
O=C(c1cccs1)c1ccc(-c2cccs2)s1	94.2*	10.3	-376.1	94.1*	95.0*	64.8*	95.9*	96.9*	85.8*	41.5
CN(C)c1cccc(C(=O)Nc2cccc(F)c2)c1	16.3	-1.7	-347.8	4.0	29.6	.	.	.	.	.
Cc1ccc(O)c(NC(=O)c2cc(-c3ccccc3)on2)c1	45.3	0.2	17.3	-5.8	18.3	.	.	.	.	.
[O-]/C(=C(\C(=S)Nc1cccc2ccccc12)[n+]1ccccc1)c1cccs1	22.9	-72.6	-362.1	12.1	56.1*	6.9	12.0	-6.1	4.0	-2.5
C#CCN(C[C@@H]1[C@@H](OC(=O)Nc2c(C)noc2C)[C@@H](OC(=O)Nc2c(C)noc2C)Cn2c(=O)n(CCCCCC)c(=O)n21)S(=O)(=O)c1ccc(C)cc1	.	1.1	-4.7	.	.	.	.	.	.	.
COc1ccc(CCN=Cc2c(C)[nH]n(-c3ccc([N+](=O)[O-])cc3)c2=O)cc1OC	3.6	-0.4	13.4	5.1	23.5	.	.	.	.	.
COc1ccc(-c2cc3ccc(O)cc3oc2=O)cc1OC	99.6*	-22.5	-382.5	94.9*	98.8*	99.3*	100.3*	103.1*	98.9*	96.0*
CCOc1ccc(CC(=O)C2=C(N3CCOCC3)CC(C)(C)CC2=O)cc1OCC	-4.4	1.2	8.4	-16.9	-18.7	.	.	.	.	.
CCOc1ccc(-c2cc(NC(=O)Cn3ncc4c3-c3ccccc3OC4)on2)cc1OCC	-2.5	1.2	0.1	-4.9	-5.8	.	.	.	.	.
COc1ccc(-n2c(N)c(C(=O)NCC3CCCO3)c3nc4ccccc4nc32)c(OC)c1 (centres undefined)	38.5	-24.4	-290.2	43.6	68.2*	-8.6	5.2	6.8	0.6	-5.5
COC(=O)c1ccccc1NC1=C/C(=N\S(=O)(=O)c2cccs2)c2ccccc2C1=O	52.3*	4.8	52.7*!	88.8*	62.8*	28.6	63.7*	18.0	30.6	7.7
CCCCNC(=S)N/N=C/c1cccc(OCC)c1O	1.6	-77.8	-423.6	8.5	10.9	.	.	.	.	.
COc1ccccc1/C=C/c1ccc2cccc(O)c2n1	29.1	-5.3	-113.1	50.7*	80.7*	5.6	72.2*	91.6*	56.6*	37.3
CC(/C=C/c1cccc([N+](=O)[O-])c1)=N\NC(=O)c1ccncc1	3.0	2.3	15.8	3.5	-4.0	.	.	.	.	.
COC(=O)c1ccc(-c2nc3ccc(C)cc3o2)cc1	70.0*	1.0	-293.3	24.8	-19.3	31.2	31.2	36.2	47.5	16.5
